Calls of active or inactive are those of the source. The calls are words filed in the database; no cut-off is given here.
biological target: Ephrin type-A receptor 2 (Homo sapiens) (UniProt P29317); test: Agonist activity against EphA2 (unknown origin) overexpressed in MDA-MB-231-A2 cells assessed as increase in phosphorylated EphA2 levels at 50 uM after 30 mins by immunoprecipitation and immunoblot assay; assay type: cell-based
Outline: (§1)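 MDA-MB-231 cells stably overexpressing EphA2 (kept in 1 µg/ml puromycin) were plated at 100,000 cells/well, grown 24 h, then treated 30 min with compound (2, 10, 50 µM; DMSO stock at 200× final, 0.5% DMSO vehicle). Lysates in modified RIPA were immunoprecipitated with ephrin-A1-Fc on Protein G beads. Blots were probed for pEphA/B and EphA2, and pEphA2/total EphA2 was quantified by band densitometry.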

Chain of Ephrin type-A receptor 2 (Homo sapiens) (P29317 whole entry): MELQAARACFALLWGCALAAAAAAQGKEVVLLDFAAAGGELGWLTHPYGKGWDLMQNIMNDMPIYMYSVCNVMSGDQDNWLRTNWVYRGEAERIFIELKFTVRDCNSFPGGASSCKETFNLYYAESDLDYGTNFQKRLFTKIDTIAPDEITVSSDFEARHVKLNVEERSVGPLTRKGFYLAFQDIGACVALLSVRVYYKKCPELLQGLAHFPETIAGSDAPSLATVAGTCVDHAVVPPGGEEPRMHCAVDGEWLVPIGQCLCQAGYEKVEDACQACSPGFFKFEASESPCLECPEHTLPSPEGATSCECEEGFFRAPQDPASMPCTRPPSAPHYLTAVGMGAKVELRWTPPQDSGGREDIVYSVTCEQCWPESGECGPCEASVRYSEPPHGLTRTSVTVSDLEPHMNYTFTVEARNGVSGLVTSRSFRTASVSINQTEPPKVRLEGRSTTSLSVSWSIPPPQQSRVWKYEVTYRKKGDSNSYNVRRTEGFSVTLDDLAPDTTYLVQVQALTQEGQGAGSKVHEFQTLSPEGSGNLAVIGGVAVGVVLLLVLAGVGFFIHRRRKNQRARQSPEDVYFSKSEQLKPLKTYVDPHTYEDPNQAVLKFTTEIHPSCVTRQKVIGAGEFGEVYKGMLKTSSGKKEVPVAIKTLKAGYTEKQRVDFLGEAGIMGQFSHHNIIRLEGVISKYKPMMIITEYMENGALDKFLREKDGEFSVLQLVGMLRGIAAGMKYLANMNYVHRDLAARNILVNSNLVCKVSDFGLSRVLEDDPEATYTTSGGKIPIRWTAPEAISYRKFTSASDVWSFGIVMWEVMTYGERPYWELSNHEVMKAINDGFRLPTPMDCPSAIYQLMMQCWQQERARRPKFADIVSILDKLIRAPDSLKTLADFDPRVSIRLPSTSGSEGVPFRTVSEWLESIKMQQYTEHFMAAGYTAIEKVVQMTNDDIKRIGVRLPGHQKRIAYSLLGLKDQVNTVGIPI

SMILES	Activity
COc1cc2nc(N3CCN(C(=O)CCCCCCCCCCC(=O)N4CCN(c5nc(N)c6cc(OC)c(OC)cc6n5)CC4)CC3)nc(N)c2cc1OC	Active

test system: MDA-MB-231; test: Anticlonogenic activity against human MDA-MB-231 cells up to 10 uM after 14 days by crystal violet staining-based assay; assay type: functional, cell-based
Outline: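 Parental MDA-MB-231 cells, 1000/well, cultured 24 h, then exposed to 0, 0.08, 0.4, 2 or 10 µM compound in 0.5% DMSO for 14 days. Colonies were fixed in 4% paraformaldehyde, rinsed in 20% methanol and stained with 0.5% crystal violet. Three independent experiments.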

SMILES	Activity
CCCCCC(=O)N1CCN(c2nc(N)c3cc(OC)c(OC)cc3n2)CC1	Active
COc1cc2nc(N3CCN(C(=O)CCCCCCCCCCC(=O)N4CCN(c5nc(N)c6cc(OC)c(OC)cc6n5)CC4)CC3)nc(N)c2cc1OC	Active
COc1cc2nc(N3CCN(C(=O)Cc4ccc(OCc5ccccc5)cc4)CC3)nc(N)c2cc1OC	Active

biological target: Ephrin type-A receptor 2 (Homo sapiens) (UniProt P29317); test: Agonist activity against EphA2 (unknown origin) overexpressed in MDA-MB-231-A2 cells assessed as increase in phosphorylated EphA2 levels at 2 to 50 uM after 30 mins by immunoprecipitation and immunoblot assay relative to 50 uM doxazosin; assay type: cell-based; outline: as §1

SMILES	Activity
COc1cc2nc(N3CCN(C(=O)c4ccncc4)CC3)nc(N)c2cc1OC	inactive
CCCCCC(=O)N1CCN(c2nc(N)c3cc(OC)c(OC)cc3n2)CC1	inactive
COc1cccc(CC(=O)N2CCN(c3nc(N)c4cc(OC)c(OC)cc4n3)CC2)c1	Active
COc1cc2nc(N3CCN(C(=O)Cc4ccc(OCc5ccccc5)cc4)CC3)nc(NC(C)=O)c2cc1OC	inactive
COc1ccc(CC(=O)N2CCN(c3nc(N)c4cc(OC)c(OC)cc4n3)CC2)cc1	Active
COc1cc2nc(N3CCN(C(=O)c4ccc(Br)cc4)CC3)nc(N)c2cc1OC	Active
COc1cc2nc(N3CCN(C(=O)c4ccccn4)CC3)nc(N)c2cc1OC	inactive
COc1cc2nc(N3CCN(C(=O)c4ccc5c(c4)OCO5)CC3)nc(N)c2cc1OC	Active
CCc1ccc(C(=O)N2CCN(c3nc(N)c4cc(OC)c(OC)cc4n3)CC2)cc1	Active
COc1cc2nc(N3CCN(C(=O)Cc4ccc(OCc5ccccc5)cc4)CC3)nc(N3CCCCC3)c2cc1OC	inactive
COc1cc2nc(N3CCN(C(=O)CCCCC(=O)N4CCN(c5nc(N)c6cc(OC)c(OC)cc6n5)CC4)CC3)nc(N)c2cc1OC	inactive
COc1cc2nc(N3CCN(C(=O)Cc4ccccc4)CC3)nc(N)c2cc1OC	Active
COc1cc2nc(N3CCN(C(=O)C4COc5ccccc5O4)CC3)nc(NC(C)=O)c2cc1OC (centres undefined)	inactive
COc1cc2nc(N3CCN(C(=O)CCCCCCCCCCC(=O)N4CCN(c5nc(N)c6cc(OC)c(OC)cc6n5)CC4)CC3)nc(N)c2cc1OC	Active
COc1cc2nc(N3CCN(C(=O)Cc4ccc(OCc5ccccc5)cc4)CC3)nc(N3CCCC3)c2cc1OC	inactive
COc1cc2nc(N3CCN(C(=O)c4ccc5ccccc5c4)CC3)nc(N)c2cc1OC	Active
COc1cc2nc(N3CCN(C(=O)Cc4ccc(OCc5ccccc5)cc4)CC3)nc(N)c2cc1OC	Active

SMILES	Activity
CCC(=O)N1CCN(c2nc(N)c3cc(OC)c(OC)cc3n2)CC1	inactive
COc1ccc(C(=O)N2CCN(c3nc(N)c4cc(OC)c(OC)cc4n3)CC2)cc1	inactive
COc1cc2nc(N3CCN(C(=O)Cc4ccc5ccccc5c4)CC3)nc(N)c2cc1OC	Active
COc1cc2nc(N3CCN(C(=O)c4cccs4)CC3)nc(N)c2cc1OC	inactive
COc1cc2nc(N3CCN(C(=O)c4ccc(Cl)c([N+](=O)[O-])c4)CC3)nc(N)c2cc1OC	inactive
COc1ccc(C(=O)N2CCN(C(=O)c3ccc(OC)cc3)CC2)cc1	inactive
COc1cc2nc(N3CCN(C(=O)c4ccno4)CC3)nc(N)c2cc1OC	inactive
CCOc1cc2nc(N3CCN(C(=O)Cc4ccc(OCc5ccccc5)cc4)CC3)nc(N)c2cc1OCC	inactive
COc1cc2nc(N3CCN(C(C)=O)CC3)nc(N)c2cc1OC	inactive
COc1cc2nc(N3CCN(C(=O)C(C)c4ccccc4)CC3)nc(N)c2cc1OC (centres undefined)	Active
CSc1ccc(C(=O)N2CCN(C(=O)c3ccc(SC)cc3)CC2)cc1	inactive
COc1cc2nc(N3CCN(C(=O)c4ccc(I)cc4)CC3)nc(N)c2cc1OC	Active
CCCC(=O)N1CCN(c2nc(N)c3cc(OC)c(OC)cc3n2)CC1	inactive
COc1cc2nc(N3CCN(C(=O)c4ccco4)CC3)nc(N)c2cc1OC	inactive
COc1cc2nc(N3CCN(C(=O)C4CCCCC4)CC3)nc(N)c2cc1OC	inactive
COc1cc2nc(N3CCN(C(=O)c4ccc(-c5ccccc5)cc4)CC3)nc(N)c2cc1OC	Active

biological target: Ephrin type-A receptor 2 (Homo sapiens) (UniProt P29317); test: Binding affinity to EphA2 in human MDA-MB-231 cells assessed as induction of EphA2 receptor internalization at 0.4 uM after 1 hr by immunofluorescence microscopy; assay type: cell-based
Outline: (§2)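 MDA-MB-231 cells on fibronectin-coated coverslips, 24–48 h after seeding, treated 1 h with compound (0.4–50 µM) in 0.5% DMSO. Cells were then PFA-fixed on ice, permeabilized with NP-40 and immunostained with anti-EphA2 (D7) plus Alexa Fluor 488 secondary, with DAPI counterstain. Surface versus intracellular EphA2 was judged by fluorescence microscopy. Three independent repeats.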

SMILES	Activity
COc1cc2nc(N3CCN(C(=O)CCCCCCCCCCC(=O)N4CCN(c5nc(N)c6cc(OC)c(OC)cc6n5)CC4)CC3)nc(N)c2cc1OC	Active

biological target: Ephrin type-A receptor 2 (Homo sapiens) (UniProt P29317); test: Binding affinity to EphA2 in human MDA-MB-231 cells assessed as induction of EphA2 receptor internalization at 50 uM after 1 hr by immunofluorescence microscopy; assay type: cell-based; outline: as §2

SMILES	Activity
COc1cc2nc(N3CCN(C(=O)C4COc5ccccc5O4)CC3)nc(N)c2cc1OC (centres undefined)	Active

— ChEMBL document CHEMBL4138162, “Design and synthesis of small molecule agonists of EphA2 receptor” (Eur J Med Chem, 2018)
